Experiments:
[1] = Positive allosteric modulation of mGlu2 receptor in CHO cell membranes preincubated for 30 mins in presence of 4 uM glutamate followed by [35S]GTPgammaS addition and measured after 30 mins by scintillation counting analysis; design: species or system Cricetulus griseus
Procedure, shortened: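 No absolute EC50 was given where the concentration–response curve reached no clear upper plateau.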

CHO [2] = test: Positive allosteric modulation of mGlu2 receptor in CHO cell membranes preincubated for 30 mins in presence of 4 uM glutamate followed by [35S]GTPgammaS addition and measured after 30 mins by scintillation counting analysis relative to control; details: Cricetulus griseus
Procedure, shortened: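 EMAX is the % response, given as the median of at least two experiments with standard deviation.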

CHO [3] = test: Positive allosteric modulation of mGlu2 receptor in CHO cell membranes at 1 uM preincubated for 30 mins in presence of 4 uM glutamate followed by [35S]GTPgammaS addition and measured after 30 mins by scintillation counting analysis; details: Cricetulus griseus
[4] = Stability in human liver microsomes assessed as percentage of compound metabolized at 5 uM after 15 mins; assay type: ADME, Microsome; details: for metabolised at 0.25 h, 5 µM: liver microsomes, read-out: Drug metabolism
[5] = Stability in rat liver microsomes assessed as percentage of compound metabolized at 5 uM after 15 mins; assay type: ADME, Microsome; details: for metabolised at 0.25 h, 5 µM: liver microsomes, read-out: Drug metabolism
[6] = Brain to plasma permeability coefficient, Kp in Sprague-Dawley rat at 30 mg/kg, po after 2 hrs; assay type: ADME, organism-based
Procedure, shortened: (§1)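 Single oral dose to male Sprague–Dawley rats (n = 1), given as a suspension in 20% HP-β-CD at pH 7, at 10 or 30 mg/kg. Plasma (ng/mL) and brain (ng/g) levels were taken at 2 and 4 h. Kp is the brain/plasma partition coefficient at 2 h.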

[7] = Drug level in Sprague-Dawley rat plasma at 30 mg/kg, po after 2 hrs; assay type: ADME, organism-based; procedure, shortened: as §1
[8] = Drug level in Sprague-Dawley rat plasma at 30 mg/kg, po after 4 hrs; assay type: ADME, organism-based; procedure, shortened: as §1
[9] = Drug concentration in Sprague-Dawley rat brain at 30 mg/kg, po after 2 hrs; assay type: ADME, organism-based; details: read-out: Drug uptake; procedure, shortened: as §1
[10] = Drug concentration in Sprague-Dawley rat brain at 30 mg/kg, po after 4 hrs; assay type: ADME, organism-based; details: read-out: Drug uptake; procedure, shortened: as §1
[11] = Brain to plasma permeability coefficient, Kp in Sprague-Dawley rat at 10 mg/kg, po after 2 hrs; assay type: ADME, organism-based; procedure, shortened: as §1
[12] = Drug level in Sprague-Dawley rat plasma at 10 mg/kg, po after 2 hrs; assay type: ADME, organism-based; procedure, shortened: as §1
[13] = Drug level in Sprague-Dawley rat plasma at 10 mg/kg, po after 4 hrs; assay type: ADME, organism-based; procedure, shortened: as §1
[14] = Drug concentration in Sprague-Dawley rat brain at 10 mg/kg, po after 2 hrs; assay type: ADME, organism-based; details: read-out: Drug uptake; procedure, shortened: as §1
[15] = Drug concentration in Sprague-Dawley rat brain at 10 mg/kg, po after 4 hrs; assay type: ADME, organism-based; details: for concentration at 4 h: Sprague-Dawley, brain, read-out: Drug uptake; procedure, shortened: as §1
MDR1 [16] = test: Efflux ratio of permeability in pig LLC-PK1 cells transfected with MDR1; assay type: ADME, cell-based, Sus scrofa
MDR1 [17] = test: Permeability in pig LLC-PK1 cells transfected with MDR1 gene; assay type: ADME, cell-based, Sus scrofa; details: read-out: permeability
[18] = molecular target: Adenosine receptor A2b (Homo sapiens) (UniProt P29275); test: Displacement of radioligand from human adenosine A2B receptor
Sequence of Adenosine receptor A2b (Homo sapiens) (P29275 whole entry, looked up): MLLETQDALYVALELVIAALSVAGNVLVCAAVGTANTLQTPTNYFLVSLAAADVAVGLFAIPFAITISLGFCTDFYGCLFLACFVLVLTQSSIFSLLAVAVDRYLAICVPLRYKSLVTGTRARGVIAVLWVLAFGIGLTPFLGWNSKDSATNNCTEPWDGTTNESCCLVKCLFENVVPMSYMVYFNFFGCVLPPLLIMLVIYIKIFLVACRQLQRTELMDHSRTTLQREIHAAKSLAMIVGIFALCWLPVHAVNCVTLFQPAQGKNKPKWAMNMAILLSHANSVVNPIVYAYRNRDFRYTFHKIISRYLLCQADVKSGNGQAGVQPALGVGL

[19] = microsomes, 0.25 h, 5 µM, BLD = below limit of detection

Compound | EC50 [1] [nM] | Emax (CHO [2]) [%] | Activity (CHO [3]) [%] | metabolised at 0.25 h, 5 µM [4] [%] | metabolised at 0.25 h, 5 µM [5] [%] | further results
CCNc1cc(N2CCC3(CC2)C(=O)Nc2ccc(Br)cc23)nnc1Cl | 240 | 394 | 263 | 8 | 65 | 
O=C1Nc2ccc(F)cc2C12CCN(c1ccc(Cl)nn1)CC2 |  | 184 | 31 | 11 | 57 | 
O=C1Nc2cc(Br)ccc2C12CCN(c1ccc(Cl)nn1)CC2 |  | 183 | 76 |  |  | 
O=C1Nc2ccccc2C12CCN(c1ccc(Cl)nn1)CC2 |  | 217 | 24 | 45 | 95 | 
Cc1ccc(N2CCC3(CC2)C(=O)Nc2ccc(Br)cc23)nn1 |  | 228 | 36 | 17 | 69 | 
O=C1Nc2ccc(Cl)cc2C12CCN(c1ccc(Cl)nn1)CC2 | 1000 | 187 | 80 | 8 | 76 | 
O=C1Nc2ccc(Br)cc2C12CCN(c1cccnn1)CC2 |  | 141 | 7 |  |  | 
CCNc1cc(N2CC(n3c(=O)[nH]c4ccccc43)C2)nnc1Cl | 280 | 291 |  | 0 | 23 | Kp at 2 h [6]: 0.03; concentration at 2 h [7]: 1480 ng/mL; concentration at 4 h [8]: 842 ng/mL; concentration at 2 h [9]: 48 ng/g; concentration at 4 h [10]: 31 ng/g
O=C1Nc2cccc(Br)c2C12CCN(c1ccc(Cl)nn1)CC2 |  | 108 | 31 |  |  | 
O=C1Nc2ccc(C3CC3)cc2C12CCN(c1ccc(Cl)nn1)CC2 | 630 | 169 | 105 | 45 | 100 | 
CC(C)(C)OC(=O)N1CCC2(CC1)C(=O)Nc1ccc(Br)cc12 | 10000 | 120 |  |  |  | 
CCOc1cc(N2CCC3(CC2)C(=O)Nc2ccc(Br)cc23)nnc1Cl | 210 | 380 | 203 | 11 | 58 | Kp at 2 h [11]: 0.37; concentration at 2 h [12]: 49 ng/mL; concentration at 4 h [13]: 17 ng/mL; concentration at 2 h [14]: 18 ng/g; Drug uptake ([15]; in vivo, 4 h, BLD = below limit of detection): Bld
CCNc1cc(N2CC(n3c(=O)[nH]c4ccc(Br)cc43)C2)nnc1Cl | 230 | 241 |  | 9 | 26 | Kp at 2 h [11]: 0.07; concentration at 2 h [12]: 254 ng/mL; concentration at 4 h [13]: 416 ng/mL; concentration at 2 h [14]: 18 ng/g; concentration at 4 h [15]: 18 ng/g
O=C1Nc2ccc(Br)cc2C12CCN(c1ccc(C(F)(F)F)nn1)CC2 | 400 | 53 | 46 | 4 | 20 | 
FC(F)(F)c1cccc(C2CCN(c3ccc(Cl)nn3)CC2)c1 | 2290 | 128 |  |  |  | 
CCOc1cc(N2CC(n3c(=O)[nH]c4ccccc43)C2)ncc1Cl | 270 | 259 |  | 15 | 46 | Kp at 2 h [6]: 0.36; concentration at 2 h [7]: 5770 ng/mL; concentration at 4 h [8]: 5780 ng/mL; concentration at 2 h [9]: 2050 ng/g; concentration at 4 h [10]: 2370 ng/g; efflux ratio (MDR1 [16]): 1.18; Papp (MDR1 [17]): 13 ×10⁻⁶ cm/s
CCNc1cc(N2CC(n3c(=O)[nH]c4ccccc43)C2)ncc1Cl | 120 | 381 |  | 27 | 88 | 
CCOc1nc(N2CC(n3c(=O)[nH]c4cc(C(F)(F)F)ccc43)C2)ncc1Cl | 150 | 220 |  |  |  | Drug metabolism [4, 19]: Bld; Drug metabolism [5, 19]: Bld
CCOc1cc(N2CC(n3c(=O)[nH]c4cc(C(F)(F)F)ccc43)C2)ncc1Cl | 80 | 218 |  | 4 | 12 | Kp at 2 h [6]: 0.14; concentration at 2 h [7]: 2660 ng/mL; concentration at 4 h [8]: 5090 ng/mL; concentration at 2 h [9]: 371 ng/g; concentration at 4 h [10]: 996 ng/g; efflux ratio (MDR1 [16]): 1.24; Papp (MDR1 [17]): 9 ×10⁻⁶ cm/s
CCOc1cc(N2CCC3(CC2)C(=O)Nc2ccc(Br)cc23)nnc1C(F)(F)F | 130 | 216 | 160 | 9 | 43 | Kp at 2 h [11]: 1.4; concentration at 2 h [12]: 260 ng/mL; concentration at 4 h [13]: 220 ng/mL; concentration at 2 h [14]: 310 ng/g; concentration at 4 h [15]: 290 ng/g; IC50 [18]: 790 nM
CCOc1ccc(N2CCC3(CC2)C(=O)Nc2ccc(Br)cc23)nn1 | > 10000 | 52 | 5 | 7 | 31 | 
O=C1Nc2c(Br)cccc2C12CCN(c1ccc(Cl)nn1)CC2 | 3090 | 65 | 9 |  |  | 
O=C1Nc2ccc(Br)cc2C12CCN(c1ccc(Cl)nn1)CC2 | 1020 | 232 | 100 | 8 | 25 | 
